{"source": "ChEMBL document CHEMBL4270594", "about": "“Design, synthesis and pharmacological evaluation of new 3-(1H-benzimidazol-2-yl)quinolin-2(1H)-one derivatives as potential antitumor agents” (Eur J Med Chem, 2018)", "key": {"Mus musculus [1]": {"system": "Mus musculus", "test": "Upregulation of Bax protein expression in tumor tissues of Balb/c nude mouse xenografted with human Bel7404 cells at 25 to 50 mg/kg, ip bid for 20 days measured on day 21 by Western blot analysis", "assay_type": "functional, organism-based"}, "BEL-7404 tumor cell line [2]": {"system": "BEL-7404 tumor cell line", "test": "Cell cycle arrest in human Bel7404 cells assessed as accumulation at G1-phase at 9 uM after 48 hrs by propidium iodide staining based flow cytometry (reference value: 59.16%)", "assay_type": "functional"}, "BEL-7404 tumor cell line [3]": {"system": "BEL-7404 tumor cell line", "test": "Cell cycle arrest in human Bel7404 cells assessed as accumulation at S-phase at 9 uM after 48 hrs by propidium iodide staining based flow cytometry (reference value: 22%)", "assay_type": "functional"}, "Mus musculus [4]": {"system": "Mus musculus", "test": "Downregulation of PARP protein expression in tumor tissues of Balb/c nude mouse xenografted with human Bel7404 cells at 25 to 50 mg/kg, ip bid for 20 days measured on day 21 by Western blot analysis", "assay_type": "functional, organism-based"}, "Mus musculus [5]": {"system": "Mus musculus", "test": "Downregulation of APAF-1 protein expression in tumor tissues of Balb/c nude mouse xenografted with human Bel7404 cells at 25 to 50 mg/kg, ip bid for 20 days measured on day 21 by Western blot analysis", "assay_type": "functional, organism-based"}, "HepG2 [6]": {"system": "HepG2", "test": "Cell cycle arrest in human HepG2 cells assessed as accumulation at G2-phase at 6 uM after 48 hrs by propidium iodide staining based flow cytometry (reference value: 19.04%)", "assay_type": "functional"}, "HepG2 [7]": {"system": "HepG2", "test": "Cell cycle arrest in human HepG2 cells assessed as accumulation at G2-phase at 8 uM after 48 hrs by propidium iodide staining based flow cytometry (reference value: 19.04%)", "assay_type": "functional"}, "HepG2 [8]": {"system": "HepG2", "test": "Cell cycle arrest in human HepG2 cells assessed as accumulation at G2-phase at 10 uM after 48 hrs by propidium iodide staining based flow cytometry (reference value: 19.04%)", "assay_type": "functional"}, "HepG2 [9]": {"system": "HepG2", "test": "Cell cycle arrest in human HepG2 cells assessed as accumulation at S-phase at 10 uM after 48 hrs by propidium iodide staining based flow cytometry (reference value: 30.49%)", "assay_type": "functional"}, "HepG2 [10]": {"system": "HepG2", "test": "Downregulation of Cyclin-B1 protein expression in human HepG2 cells at 6 to 10 uM after 12 hrs by Western blot analysis", "assay_type": "functional, cell-based"}, "HepG2 [11]": {"system": "HepG2", "test": "Downregulation of CDC25C protein expression in human HepG2 cells at 6 to 10 uM after 12 hrs by Western blot analysis", "assay_type": "functional, cell-based"}, "HepG2 [12]": {"system": "HepG2", "test": "Upregulation of p53 protein expression in human HepG2 cells at 6 to 10 uM after 12 hrs by Western blot analysis", "assay_type": "functional, cell-based", "procedure,_shortened": "(§1)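 HepG2 cell lysates after compound treatment analyzed by western blot for the target protein, compared with untreated negative control.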"}, "Mus musculus [13]": {"system": "Mus musculus", "test": "Upregulation of p53 protein expression in tumor tissues of Balb/c nude mouse xenografted with human NCI-H460 cells at 25 to 50 mg/kg, ip bid for 13 days measured on day 14 by Western blot analysis", "assay_type": "functional, organism-based", "procedure,_shortened": "(§2)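 Tumors from NCI-H460 xenografted BALB/c nude mice (25 or 50 mg/kg, vehicle 5% DMSO in saline) collected at day 14; protein levels in tumor tissue determined by western blot versus vehicle control.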"}, "HepG2 [14]": {"system": "HepG2", "test": "Induction of apoptosis in human HepG2 cells assessed as early apoptotic cells at 6 uM after 24 hrs by Annexin V-FITC/ propidium iodide staining based flow cytometry (reference value: 6.5%)", "assay_type": "functional"}, "HepG2 [15]": {"system": "HepG2", "test": "Induction of apoptosis in human HepG2 cells assessed as morphological changes at 6 to 10 uM after 12 hrs by […] staining based fluorescence microscopic method", "assay_type": "functional, cell-based", "procedure,_shortened": "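HepG2 cells treated for 12 h, stained with Hoechst 33258 and viewed by fluorescence microscopy for nuclear blue fluorescence and apoptotic morphology, compared with untreated cells.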"}, "HepG2 [16]": {"system": "HepG2", "test": "Induction of apoptosis in human HepG2 cells assessed as cell budding at 6 to 10 uM after 12 hrs by acridine orange/ethidium bromide staining based fluorescence microscopic method", "assay_type": "functional"}, "HepG2 [17]": {"system": "HepG2", "test": "Induction of apoptosis in human HepG2 cells assessed as live cells at 6 uM after 24 hrs by Annexin V-FITC/ propidium iodide staining based flow cytometry (reference value: 91.31%)", "assay_type": "functional"}, "HepG2 [18]": {"system": "HepG2", "test": "Induction of apoptosis in human HepG2 cells assessed as necrotic cells at 6 uM after 24 hrs by Annexin V-FITC/ propidium iodide staining based flow cytometry (reference value: 0.28%)", "assay_type": "functional"}, "HepG2 [19]": {"system": "HepG2", "test": "Induction of apoptosis in human HepG2 cells assessed as live cells at 8 uM after 24 hrs by Annexin V-FITC/ propidium iodide staining based flow cytometry (reference value: 91.31%)", "assay_type": "functional"}, "HepG2 [20]": {"system": "HepG2", "test": "Induction of apoptosis in human HepG2 cells after 24 hrs by Annexin V-FITC/ propidium iodide staining based flow cytometry", "assay_type": "functional, cell-based"}, "HepG2 [21]": {"system": "HepG2", "test": "Induction of ROS in human HepG2 cells at 6 to 10 uM by DAPI staining based fluorescence microscopic method", "assay_type": "functional, cell-based"}, "HepG2 [22]": {"system": "HepG2", "test": "Induction of ROS in human HepG2 cells at 6 to 10 uM by DCFH-DA staining based fluorescence microscopic method", "assay_type": "functional, cell-based"}, "HepG2 [23]": {"system": "HepG2", "test": "Induction of intracellular calcium level in human HepG2 cells at 6 to 10 uM after 24 hrs by Fluo3-AM staining based fluorescence microscopic method", "assay_type": "functional, cell-based"}, "HepG2 [24]": {"system": "HepG2", "test": "Upregulation of caspase-3 protein expression in human HepG2 cells at 6 to 10 uM after 12 hrs by Western blot analysis", "assay_type": "functional, cell-based", "procedure,_shortened": "as §1"}, "HepG2 [25]": {"system": "HepG2", "test": "Upregulation of PARP protein expression in human HepG2 cells at 6 to 10 uM after 12 hrs by Western blot analysis", "assay_type": "functional, cell-based", "procedure,_shortened": "as §1"}, "Mus musculus [26]": {"system": "Mus musculus", "test": "Upregulation of PARP protein expression in tumor tissues of Balb/c nude mouse xenografted with human NCI-H460 cells at 25 to 50 mg/kg, ip bid for 13 days measured on day 14 by Western blot analysis", "assay_type": "functional, organism-based", "procedure,_shortened": "as §2"}, "HepG2 [27]": {"system": "HepG2", "test": "Upregulation of p53 protein expression in human HepG2 cells at 8 uM after 12 hrs by Western blot analysis", "assay_type": "functional, cell-based"}}, "note": "Active and inactive are the calls of the source. The calls are words filed in the database; no cut-off is given here."}
{"smiles": "O=c1[nH]c2cc3c(cc2cc1-c1nc2cc(Cl)ccc2[nH]1)OCO3", "values": [{"measurement": "Activity", "setting": "Mus musculus [1]", "value": "inactive"}, {"measurement": "Activity", "setting": "BEL-7404 tumor cell line [2]", "value": 45.76, "unit": "%"}, {"measurement": "Activity", "setting": "BEL-7404 tumor cell line [3]", "value": 23.66, "unit": "%"}, {"measurement": "Activity", "setting": "Mus musculus [4]", "value": "Active"}, {"measurement": "Activity", "setting": "Mus musculus [5]", "value": "Active"}]}
{"smiles": "O=c1[nH]c2ccccc2cc1-c1nc2cc(Cl)ccc2[nH]1", "values": [{"measurement": "Activity", "setting": "HepG2 [6]", "value": 39, "unit": "%"}, {"measurement": "Activity", "setting": "HepG2 [7]", "value": 39.71, "unit": "%"}, {"measurement": "Activity", "setting": "HepG2 [8]", "value": 49.1, "unit": "%"}, {"measurement": "Activity", "setting": "HepG2 [9]", "value": 27.24, "unit": "%"}, {"measurement": "Activity", "setting": "HepG2 [10]", "value": "Active"}, {"measurement": "Activity", "setting": "HepG2 [11]", "value": "Active"}, {"measurement": "Activity", "setting": "HepG2 [12]", "value": "Active"}, {"measurement": "Activity", "setting": "Mus musculus [13]", "value": "Active"}, {"measurement": "Activity", "setting": "HepG2 [14]", "value": 20.22, "unit": "%"}, {"measurement": "Activity", "setting": "HepG2 [15]", "value": "Active"}, {"measurement": "Activity", "setting": "HepG2 [16]", "value": "Active"}, {"measurement": "Activity", "setting": "HepG2 [17]", "value": 68.62, "unit": "%"}, {"measurement": "Activity", "setting": "HepG2 [18]", "value": 0.76, "unit": "%"}, {"measurement": "Activity", "setting": "HepG2 [19]", "value": 53.37, "unit": "%"}, {"measurement": "Activity", "setting": "HepG2 [20]", "value": "Dose-dependent effect"}, {"measurement": "Activity", "setting": "HepG2 [21]", "value": "Active"}, {"measurement": "Activity", "setting": "HepG2 [22]", "value": "Active"}, {"measurement": "Activity", "setting": "HepG2 [23]", "value": "Active"}, {"measurement": "Activity", "setting": "HepG2 [24]", "value": "Active"}, {"measurement": "Activity", "setting": "HepG2 [25]", "value": "Active"}, {"measurement": "Activity", "setting": "Mus musculus [26]", "value": "Active"}, {"measurement": "Activity", "setting": "HepG2 [27]", "value": "Active"}]}
